Experimental data from ChEMBL document CHEMBL3352272, “Discovery of 2-[5-(4-Fluorophenylcarbamoyl)pyridin-2-ylsulfanylmethyl]phenylboronic Acid (SX-517): Noncompetitive Boronic Acid Antagonist of CXCR1 and CXCR2” (J Med Chem, 2014).
Activity calls are given as the source filed them. No cut-off for these calls is given here.

How the values were obtained:
[1] = biological target: T1, C-X-C chemokine receptor type 2 (Homo sapiens, UniProt P25025); assay: Antagonist activity at CXCR2 in human PMNs assessed as inhibition of CXCL1-induced intracellular Ca2+ release by fluorescence based calcium flux assay; assay type: functional, cell-based
T1 sequence (P25025 whole entry): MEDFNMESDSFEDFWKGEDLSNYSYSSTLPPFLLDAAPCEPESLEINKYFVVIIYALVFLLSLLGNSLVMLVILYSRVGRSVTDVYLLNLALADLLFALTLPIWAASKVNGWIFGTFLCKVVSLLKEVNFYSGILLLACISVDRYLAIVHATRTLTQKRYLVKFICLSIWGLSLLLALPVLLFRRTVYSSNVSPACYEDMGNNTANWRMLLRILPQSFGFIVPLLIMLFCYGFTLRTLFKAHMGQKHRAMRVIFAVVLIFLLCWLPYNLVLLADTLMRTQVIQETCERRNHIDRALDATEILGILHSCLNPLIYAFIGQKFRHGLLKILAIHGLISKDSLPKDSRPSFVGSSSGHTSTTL

[2] = biological target: Platelet-activating factor receptor (Homo sapiens, UniProt P25105); assay: Antagonist activity at platelet-activating factor receptor in human PMNs assessed as inhibition of PAF-induced intracellular Ca2+ release by fluorescence based calcium flux assay; assay type: functional, cell-based
Platelet-activating factor receptor, sequence (P25105 whole entry): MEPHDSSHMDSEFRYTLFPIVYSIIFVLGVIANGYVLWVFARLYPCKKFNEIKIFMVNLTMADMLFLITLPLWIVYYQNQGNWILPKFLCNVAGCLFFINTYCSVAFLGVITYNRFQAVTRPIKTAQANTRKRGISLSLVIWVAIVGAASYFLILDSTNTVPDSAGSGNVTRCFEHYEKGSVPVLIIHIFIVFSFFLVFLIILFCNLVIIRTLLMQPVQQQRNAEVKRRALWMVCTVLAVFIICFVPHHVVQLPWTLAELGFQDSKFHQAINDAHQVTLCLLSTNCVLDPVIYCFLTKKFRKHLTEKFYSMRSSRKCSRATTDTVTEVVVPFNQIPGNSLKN

[3] = biological target: T1, C-X-C chemokine receptor type 2; assay: Antagonist activity at human CXCR2 expressed in HEK293 cells assessed as inhibition of […]-induced [35S]GTPgammaS binding after 60 mins; assay type: functional, cell-based
In short: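 HEK293 cells stably expressing human CXCR2 were pretreated with compound, then lysed (5 mM Tris-HCl pH 7.5, EDTA, EGTA) and membranes spun at 30000g. […] Nonspecific binding was taken with 10 μM GTPγS. IC50 came from nonlinear regression.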

[4] = biological target: T2, Interleukin-8 receptors, CXCR1/CXCR2 (Homo sapiens, UniProt P25025+P25024); assay: Antagonist activity at CXCR1/CXCR2 in human PMNs assessed as inhibition of CXCL8-induced intracellular Ca2+ release by fluorescence based calcium flux assay; assay type: functional, cell-based
T2 sequence (P25025 whole entry): T1 sequence (P25025 whole entry)
T2 sequence (P25024 whole entry): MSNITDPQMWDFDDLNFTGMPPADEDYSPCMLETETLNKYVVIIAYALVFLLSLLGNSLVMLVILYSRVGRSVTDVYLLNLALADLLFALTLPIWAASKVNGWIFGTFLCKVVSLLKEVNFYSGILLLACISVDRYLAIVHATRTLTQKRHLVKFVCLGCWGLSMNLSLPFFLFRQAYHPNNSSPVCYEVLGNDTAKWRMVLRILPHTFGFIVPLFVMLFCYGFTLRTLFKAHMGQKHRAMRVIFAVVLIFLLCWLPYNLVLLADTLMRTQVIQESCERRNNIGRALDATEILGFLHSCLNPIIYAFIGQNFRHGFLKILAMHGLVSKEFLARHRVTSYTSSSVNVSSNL

[5] = biological target: T3, C-X-C chemokine receptor type 2 (Homo sapiens) (UniProt P25025); assay: Antagonist activity at human CXCR2 expressed in HEK293 cells assessed as reduction in CXCL8-induced ERK1/2 phosphorylation at 10 uM after 30 mins by Western blotting method; assay type: cell-based
T3 sequence (whole entry): T1 sequence (P25025 whole entry)
In short: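 Cells were lysed at 0, 5, 15 and 30 min. About 50 μg of protein was run on 10% SDS-PAGE, blotted, and probed for phospho-ERK1/2 and total ERK1/2 with an HRP secondary.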

[6] = biological target: Interleukin-8 receptors, CXCR1/CXCR2 (Homo sapiens) (UniProt P25025+P25024); assay: Antagonist activity at CXCR1/CXCR2 in human PMNs assessed as inhibition of CXCL8-induced intracellular Ca2+ release at 1 uM by fluorescence based calcium flux assay; assay type: functional, cell-based
In short: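 Dye-loaded hPMNs were preincubated with compound or 1% DMSO at 37 °C for 30 min, then resuspended in HBSS+ with compound re-added. […] Fluorescence (ex 485/em 525) was read every 5 s for 240–500 s at room temperature, and the max–min response was expressed as % of the DMSO control.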

[7] = biological target: T1, C-X-C chemokine receptor type 2; assay: Antagonist activity at human CXCR2 expressed in HEK293 cells assessed as inhibition of CXCL8-induced intracellular Ca2+ release by fluorescence based calcium flux assay; assay type: functional, cell-based
[8] = biological target: T4, C5a anaphylatoxin chemotactic receptor 1 (Homo sapiens, UniProt P21730); assay: Antagonist activity at C5a receptor in human PMNs assessed as inhibition of C5a-induced intracellular Ca2+ release by fluorescence based calcium flux assay; assay type: functional, cell-based
T4 sequence (P21730 whole entry): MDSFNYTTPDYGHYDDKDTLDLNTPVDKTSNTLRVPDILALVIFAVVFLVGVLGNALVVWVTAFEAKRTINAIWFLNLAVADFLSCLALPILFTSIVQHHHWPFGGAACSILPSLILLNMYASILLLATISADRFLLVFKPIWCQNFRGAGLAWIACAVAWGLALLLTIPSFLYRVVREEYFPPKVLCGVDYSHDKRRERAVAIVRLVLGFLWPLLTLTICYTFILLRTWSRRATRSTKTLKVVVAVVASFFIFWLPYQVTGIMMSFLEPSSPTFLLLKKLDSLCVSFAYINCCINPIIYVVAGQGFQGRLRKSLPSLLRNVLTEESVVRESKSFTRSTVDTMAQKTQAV

[9] = biological target: T5, fMet-Leu-Phe receptor (Homo sapiens, UniProt P21462); assay: Antagonist activity at fMLF receptor in human PMNs assessed as inhibition of fMLF-induced intracellular Ca2+ release by fluorescence based calcium flux assay; assay type: functional, cell-based
T5 sequence (P21462 whole entry): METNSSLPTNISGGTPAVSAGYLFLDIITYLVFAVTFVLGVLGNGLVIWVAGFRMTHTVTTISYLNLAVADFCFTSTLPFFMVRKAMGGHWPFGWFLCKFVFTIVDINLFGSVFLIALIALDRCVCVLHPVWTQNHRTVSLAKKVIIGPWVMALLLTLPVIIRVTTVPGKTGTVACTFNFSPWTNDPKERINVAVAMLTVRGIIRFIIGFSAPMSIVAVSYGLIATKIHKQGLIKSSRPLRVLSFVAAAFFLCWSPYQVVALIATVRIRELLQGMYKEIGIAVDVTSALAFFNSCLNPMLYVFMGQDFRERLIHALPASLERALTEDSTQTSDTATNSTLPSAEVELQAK

[10] = biological target: T3, C-X-C chemokine receptor type 2 (Homo sapiens); assay: Effect on cell surface expression of human CXCR2 expressed in HEK293 cell […] at 10 uM incubated for 60 mins by FACS method; assay type: cell-based
In short: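 Stably CXCR2-expressing HEK293 cells were pretreated with 10 μM compound or 1% DMSO for 60 min. They were stained with PE-conjugated anti-human CXCR2 mAb (1:100) at 4 °C for 60 min, fixed in 2% formaldehyde and analysed by flow cytometry. Non-expressing HEK293 cells served as the negative control.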

[11] = biological target: T6, C-X-C chemokine receptor type 1 (Homo sapiens, UniProt P25024); assay: Antagonist activity at human CXCR1 expressed in HEK293 cells assessed as inhibition of CXCL8-induced intracellular Ca2+ release by fluorescence based calcium flux assay; assay type: functional, cell-based
T6 sequence (P25024 whole entry): T2 sequence (P25024 whole entry)
In short: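 HEK293 cells were stably transfected with human CXCR1, with a pooled polyclonal line selected in 800 μg/mL G418. […] Fluorescence was read at ex 485/em 525, and max–min was taken as % of control.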

[12] = biological target: T3, C-X-C chemokine receptor type 2 (Homo sapiens); assay: Displacement of [125I]CXCL8 from human CXCR2 expressed in HEK293 cell membranes up to 10 uM by liquid scintillation counting method
In short: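 After 1 h at room temperature, membranes were filtered and counted by scintillation. Results were expressed as % of control specific binding.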

[13] = system: Mus musculus; assay: Antiinflammatory activity in CD1 Swiss mouse air pouch model of inflammation assessed as reduction in total cell count in inflammatory infiltrate at 0.2 mg/kg, iv dosed 3 hrs before carrageenan challenge and measured 4 hrs post carrageenan challenge by trypan blue staining based hemocytometry; assay type: functional, organism-based; design: dose 0.2 mg/kg
In short: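 Male CD1 Swiss mice aged 10–15 weeks received a 2 mL subcutaneous dorsal air injection, reinflated with 1.5 mL the next day. Compound in 20:20:80 PEG400:DMF:saline, or vehicle, was given iv by tail vein (n=5 per group). After 3 h, 1 mL of 2% carrageenan in PBS, or PBS, was injected into the pouch. After 4 h, pouch fluid plus a 2 mL PBS wash was collected, and trypan blue-stained cells were counted by hemocytometer. Statistics used Student's t-test.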

Row | SMILES | IC50 [1] | further results
1 | Cc1cccc(CSc2ccc(C(=O)Nc3ccc(F)cc3)cn2)c1F | > 10 µM | 
2 | O=C(Nc1ccc(F)cc1)c1ccc(SC2CCOC2=O)nc1 (stereo unspecified) | > 5 µM | 
3 | O=C(Nc1ccc(F)cc1)c1ccc(SC[N+](=O)[O-])nc1 | > 10 µM | 
4 | Cc1nc(-c2ccccc2)sc1CSc1ccc(C(=O)Nc2ccc(F)cc2)cn1 | > 5 µM | 
5 | O=C(Nc1ccc(F)cc1)c1ccc(SCc2ccc(OC(F)(F)F)cc2)nc1 | > 10 µM | 
6 | O=C(Nc1ccc(F)cc1)c1ccc(SCc2cccc(-n3cccc3)c2)nc1 | > 10 µM | 
7 | O=C(Nc1ccc(F)cc1)c1ccc(SCc2ccccc2O)nc1 | 0.277 µM | 
8 | O=C(Nc1ccc(F)cc1)c1ccc(SCc2ccc(-n3cccc3)cc2)nc1 | > 10 µM | 
9 | O=C(O)CSc1ccc(C(=O)Nc2ccc(F)cc2)cn1 | > 5 µM | 
10 | O=C(Nc1ccc(F)cc1)c1ccc(SCc2ccc(-n3cccn3)cc2)nc1 | > 10 µM | 
11 | CCOP(=O)(CSc1ccc(C(=O)Nc2ccc(F)cc2)cn1)OCC | > 10 µM | 
12 | O=C(Nc1ccc(F)cc1)c1ccc(SCc2cccc(OC(F)(F)F)c2)nc1 | > 10 µM | 
13 | O=C(c1ccc(SCc2ccccc2B(O)O)nc1)N(CC1CCCCN1)c1ccc(F)cc1 (stereo unspecified) | > 5 µM | 
14 | Cc1nc(-c2cccc(CSc3ccc(C(=O)Nc4ccc(F)cc4)cn3)c2)cs1 | > 5 µM | 
15 | O=C(O)c1ccc(CSc2ccc(C(=O)Nc3ccc(F)cc3)cn2)cc1 | > 10 µM | 
16 | O=C(O)c1ccc(NC(=O)c2ccc(SCc3ccccc3B(O)O)nc2)cc1 | > 10 µM | 
17 | O=C(Nc1ccc(F)cc1)c1ccc(SCc2ccncc2)nc1 | > 5 µM | 
18 | O=C(Nc1ccc(F)cc1)c1ccc(SCc2ccc([N+](=O)[O-])cc2)nc1 | > 5 µM | 
19 | O=C(Nc1ccc(F)cc1)c1ccc(SCC2CCOCC2)nc1 | > 5 µM | 
20 | O=C(Nc1ccc(F)cc1)c1ccc(SCS(=O)(=O)c2ccccc2)nc1 | > 5 µM | 

Row | SMILES | IC50 [1] | further results
21 | Cc1cc(CSc2ccc(C(=O)Nc3ccc(F)cc3)cn2)no1 | > 5 µM | 
22 | Cc1nc(-c2ccc(C(F)(F)F)cc2)sc1CSc1ccc(C(=O)Nc2ccc(F)cc2)cn1 | > 10 µM | 
23 | COC(=O)c1ccc(CSc2ccc(C(=O)Nc3ccc(F)cc3)cn2)cc1 | > 10 µM | 
24 | O=C(Nc1ccc(F)cc1)c1ccc(SCC2CCN(C(=O)OCc3ccccc3)CC2)nc1 | > 10 µM | 
25 | O=C(Nc1ccc(F)cc1)c1ccc(SCC2CCCCO2)nc1 (stereo unspecified) | > 5 µM | 
26 | O=C(Nc1ccc(F)cc1)c1ccc(Sc2ccccc2)nc1 | > 10 µM | 
27 | O=C(Nc1ccc(F)cc1)c1ccc(SCc2ccccc2B(O)O)nc1 |  | IC50 [2]: > 5 µM; IC50 [3]: 0.06 µM; IC50 [4]: 0.036 µM; inhibition [5]: Active; inhibition [6]: Active; IC50 [7]: 0.21 µM; IC50 [8]: > 5 µM; IC50 [9]: > 5 µM; Activity [10]: inactive; IC50 [11]: 0.88 µM; inhibition [12]: inactive; inhibition [13]: Active
28 | COC(=O)c1cccc(CSc2ccc(C(=O)Nc3ccc(F)cc3)cn2)c1 | > 5 µM | 
29 | O=C(Nc1ccc(-c2nn[nH]n2)cc1)c1ccc(SCc2ccccc2B(O)O)nc1 | > 10 µM | 
30 | Cc1nc(-c2ccc(CSc3ccc(C(=O)Nc4ccc(F)cc4)cn3)cc2)cs1 | > 10 µM | 
31 | O=C(Nc1ccc(F)cc1)c1ccc(SCc2ccc([N+](=O)[O-])o2)nc1 | > 5 µM | 
32 | Cc1nn(-c2ccccc2)nc1CSc1ccc(C(=O)Nc2ccc(F)cc2)cn1 | > 5 µM | 
33 | Cc1n[nH]c(C)c1CCSc1ccc(C(=O)Nc2ccc(F)cc2)cn1 | > 5 µM | 
34 | Cc1nc(-c2cccc(CSc3ccc(C(=O)Nc4ccc(F)cc4)cn3)c2)no1 | > 10 µM | 
35 | O=C(Nc1ccc(F)cc1)c1ccc(SCc2ccc(-n3cncn3)cc2)nc1 | > 10 µM | 
36 | O=C(Nc1ccc(F)cc1)c1ccc(SCc2ccc(C(F)(F)F)o2)nc1 | > 5 µM | 
37 | O=C(Nc1ccc(F)cc1)c1ccc(SCc2ccccc2-c2cccs2)nc1 | > 5 µM | 
38 | Cc1nc(-c2ccc(CSc3ccc(C(=O)Nc4ccc(F)cc4)cn3)cc2)no1 | > 5 µM | 
39 | Cc1onc(-c2ccccc2)c1CSc1ccc(C(=O)Nc2ccc(F)cc2)cn1 | > 5 µM | 
40 | Cc1noc(-c2ccccc2)c1CSc1ccc(C(=O)Nc2ccc(F)cc2)cn1 | > 10 µM | 
